Laboratory results reported in ChEMBL document CHEMBL4251576, “Synthesis and biological evaluation of curcumin inspired imidazo[1,2-a]pyridine analogues as tubulin polymerization inhibitors” (Eur J Med Chem, 2018).
Activity calls are given as the source filed them. The rule behind the calls is not given here.

Columns and labels:
[1] = test system: PC-3; assay: Cell cycle arrest in human PC3 cells assessed as accumulation at G2/M phase at 2 uM after 24 hrs by propidium iodide staining-based flow cytometric method (reference value: 33.13%); format: functional
[2] = test system: PC-3; assay: Cytotoxicity against human PC3 cells assessed as inhibition of cell viability after 48 hrs by MTT assay; format: functional, cell-based; details: PC-3, 48 h
Method in brief: (§1)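 Cells were seeded at 2.5‒5 x 10^3 per well in DMEM or RPMI with 10% FBS and grown 24 h at 37 °C under CO2. Compounds diluted in medium were added alongside vehicle control for 48 h. MTT (0.5 mg/mL) was added for 4 h, formazan dissolved in DMSO and absorbance read at 570 nm. IC50 is the concentration giving 50% loss of viability; mean ± SD of three experiments, each in triplicate.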

[3] = test system: DU-145; assay: Cytotoxicity against human DU145 cells assessed as inhibition of cell viability after 48 hrs by MTT assay; format: functional, cell-based; details: DU-145, 48 h; method in brief: as §1
[4] = test system: PC-3; assay: Induction of apoptosis in human PC3 cells assessed as necrotic cells at 2 uM after 24 hrs by FITC-annexin V/propidium iodide staining-based flow cytometric method (reference value: 0.32%); format: functional
[5] = test system: PC-3; assay: Induction of apoptosis in human PC3 cells assessed as nuclei condensation at 1 to 2 uM after 48 hrs by DAPI staining-based fluorescence microscopic method; format: functional, cell-based
Method in brief: (§2)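 PC-3 cells (25000/well) adhered overnight, then treated 48 h at 1 or 2 µM. After PBS wash, fixed 20 min in 4% neutral buffered formalin, permeabilized 5 min with 0.2% Triton X, and stained 10 min at room temperature with DAPI (1 µg/mL). Nuclei viewed by fluorescence microscopy (ex 350 nm, em 460 nm, 200x).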

[6] = test system: PC-3; assay: Induction of apoptosis in human PC3 cells assessed as appearance of horse-shoe shaped nuclei at 2 uM after 48 hrs by acridine orange/ethidium bromide staining-based fluorescence inverted microscopic method; format: functional, cell-based
Method in brief: (§3)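 PC-3 cells (25000/well) grown 24 h, then exposed 48 h to 0.5, 1 or 2 µM with DMSO control. After PBS wash, stained with acridine orange and ethidium bromide (10 µg/mL each) and imaged at once by fluorescence inverted microscopy (ex 488 nm, em 530 nm, 200x).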

[7] = test system: 4T1; assay: Cytotoxicity against mouse 4T1 cells assessed as inhibition of cell viability after 48 hrs by MTT assay; format: functional, cell-based; details: 4T1, 48 h; method in brief: as §1
[8] = test system: NCI-H460; assay: Cytotoxicity against human NCI-H460 cells assessed as inhibition of cell viability after 48 hrs by MTT assay; format: functional, cell-based; details: NCI-H460, 48 h; method in brief: as §1
[9] = test system: PC-3; assay: Induction of mitochondrial membrane depolarization in human PC3 cells after 24 hrs by JC1 staining-based flow cytometric method; format: functional, cell-based
[10] = test system: HGC-27; assay: Cytotoxicity against human HGC27 cells assessed as inhibition of cell viability after 48 hrs by MTT assay; format: functional, cell-based; details: HGC-27, 48 h; method in brief: as §1
[11] = test system: PC-3; assay: Induction of apoptosis in human PC3 cells assessed as early apoptotic cells at 2 uM after 24 hrs by FITC-annexin V/propidium iodide staining-based flow cytometric method (reference value: 7.62%); format: functional
[12] = test system: PC-3; assay: Cell cycle arrest in human PC3 cells assessed as accumulation at G2/M phase at 1 uM after 24 hrs by propidium iodide staining-based flow cytometric method (reference value: 33.13%); format: functional
[13] = test system: PC-3; assay: Induction of apoptosis in human PC3 cells assessed as nuclei fragmentation at 1 to 2 uM after 48 hrs by DAPI staining-based fluorescence microscopic method; format: functional, cell-based; method in brief: as §2
[14] = test system: PC-3; assay: Induction of apoptosis in human PC3 cells assessed as blebbing of cell membrane at 0.5 uM after 48 hrs by acridine orange/ethidium bromide staining-based fluorescence inverted microscopic method; format: functional; method in brief: as §3
[15] = test system: PC-3; assay: Cell cycle arrest in human PC3 cells assessed as accumulation at G0/G1 phase at 2 uM after 24 hrs by propidium iodide staining-based flow cytometric method (reference value: 58.41%); format: functional
[16] = test system: PC-3; assay: Cell cycle arrest in human PC3 cells assessed as accumulation at subG1 phase at 1 uM after 24 hrs by propidium iodide staining-based flow cytometric method (reference value: 0.38%); format: functional
[17] = test system: PC-3; assay: Cell cycle arrest in human PC3 cells assessed as accumulation at G0/G1 phase at 1 uM after 24 hrs by propidium iodide staining-based flow cytometric method (reference value: 58.41%); format: functional
[18] = test system: NCI-H460; assay: Potency index, ratio of curcumin IC50 to test compound IC50 for human NCI-H460 cells; format: functional
[19] = test system: PC-3; assay: Induction of apoptosis in human PC3 cells assessed as destructive fragmentation of nuclei at 2 uM after 48 hrs by acridine orange/ethidium bromide staining-based fluorescence inverted microscopic method; format: functional, cell-based; method in brief: as §3
[20] = test system: RWPE-1; assay: Cytotoxicity against human RWPE1 cells assessed as inhibition of cell viability after 48 hrs by MTT assay; format: cell-based; details: RWPE-1, 48 h; method in brief: as §1
[21] = test system: DU-145; assay: Potency index, ratio of curcumin IC50 to test compound IC50 for human DU145 cells; format: functional
[22] = species on record: Sus scrofa; assay: Inhibition of tubulin polymerization in porcine brain at 10 uM after 60 mins by fluorescence assay relative to control
Method in brief: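 Cell-free kit assay using porcine brain tubulin (2 mg/mL) in 80 mM PIPES pH 6.9 with 2.0 mM MgCl2, 0.5 mM EGTA, 1.0 mM GTP and glycerol; compound at 10 µM final, nocodazole as positive control. Polymerization tracked over time as fluorescence of a reporter incorporated into microtubules (ex 360 nm, em 440 nm), with inhibition relative to control.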

[23] = test system: PC-3; assay: Induction of reactive oxygen species formation in human PC3 cells at 1 to 2 uM after 6 hrs by DCFDA staining-based flow cytometric method; format: functional, cell-based
Method in brief: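 PC-3 cells at 1 x 10^5 cells/mL adhered overnight, then exposed to 1 or 2 µM. Medium replaced with DCFDA (10 µM) for 0.5 h at room temperature in the dark; fluorescence read by flow cytometry (ex 488 nm, em 530 nm). Mean ± SEM of three experiments, one-way ANOVA with Dunnett's test.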

[24] = test system: PC-3; assay: Cell cycle arrest in human PC3 cells assessed as accumulation at G0/G1 phase after 24 hrs by propidium iodide staining-based flow cytometric method; format: functional
[25] = test system: PC-3; assay: Induction of mitochondrial membrane depolarization in human PC3 cells at 4 uM after 24 hrs by JC1 staining-based flow cytometric method (reference value: 11.9%); format: functional
[26] = test system: PC-3; assay: Induction of apoptosis in human PC3 cells assessed as late apoptotic cells at 2 uM after 24 hrs by FITC-annexin V/propidium iodide staining-based flow cytometric method (reference value: 5.75%); format: functional
[27] = test system: PC-3; assay: Induction of apoptosis in human PC3 cells assessed as early apoptotic cells at 4 uM after 24 hrs by FITC-annexin V/propidium iodide staining-based flow cytometric method (reference value: 7.62%); format: functional
[28] = test system: PC-3; assay: Induction of apoptosis in human PC3 cells assessed as apoptotic body formation at 1 uM after 48 hrs by acridine orange/ethidium bromide staining-based fluorescence inverted microscopic method; format: functional, cell-based; method in brief: as §3
[29] = test system: PC-3; assay: Induction of apoptosis in human PC3 cells assessed as late apoptotic cells at 4 uM after 24 hrs by FITC-annexin V/propidium iodide staining-based flow cytometric method (reference value: 5.75%); format: functional
[30] = test system: PC-3; assay: Cell cycle arrest in human PC3 cells assessed as accumulation at S phase at 2 uM after 24 hrs by propidium iodide staining-based flow cytometric method (reference value: 8.08%); format: functional

## COc1cc(OC)c(/C=C/C(=O)/C=C/c2nc3ccccn3c2-c2ccc(F)c(F)c2)c(OC)c1
[1]
  Activity: 55.84%
[2]
  IC50: 2.11 µM
[3]
  IC50: 2.97 µM
[4]
  Activity: 1.32%
[5]
  Activity: Active
[6]
  Activity: Active
[7]
  IC50: 1.71 µM
[8]
  IC50: 2.63 µM
[9]
  Activity: Dose-dependent effect
[10]
  IC50: 2.21 µM
[11]
  Activity: 3.4%
[12]
  Activity: 44.65%
[13]
  Activity: Active
[14]
  Activity: Active
[15]
  Activity: 32.66%
[16]
  Activity: 0.57%
[17]
  Activity: 44.87%
[18]
  Ratio IC50: 6.5
[19]
  Activity: Active
[20]
  IC50: 4.23 µM
[21]
  Ratio IC50: 11.1
[22]
  inhibition: 51.8%
[23]
  Activity: Active
[24]
  Activity: Dose-dependent effect
[25]
  Activity: 52.3%
[26]
  Activity: 27.94%
[27]
  Activity: 7.3%
[28]
  Activity: Active
[29]
  Activity: 48.34%
[30]
  Activity: 0.76%
